# In publication PMC5933005 (Dalton Transactions (Cambridge, England : 2003), 2018):
# Where two headings read alike, the source gives them in different places.
# Assays:
# [1] = 15 min after oral administration; cited from earlier work
# [2] = whole human blood in vitro; cited from earlier work
# [3] = Biotransformation / kinetic inertness in whole human blood by RP-ICP-MS; type: in vitro ADME; settings: 37 °C; for stability of parent compound in whole human blood: 24 h incubation; for platinum(II) metabolites detected in whole human blood: after 24 h incubation
# Procedure, shortened: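 Fresh human blood spiked with test compound was extracted in one of two ways: ice-cold acetonitrile with vortexing, sonication and centrifugation, or 0.1% formic acid, dry-ice freeze/sonication thaw, then 25% TCA precipitation. Supernatants were 0.45 μm filtered, diluted 1:5 in 50 mM ammonium formate (pH 6.0) and held at 4 °C. Species were separated by C18 RP-ICP-MS in triplicate, with a platinum(IV) reference QC for normalisation. Half-life came from a first-order fit.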
# [4] = test system: leukemia L1210 mouse model; settings: cited from earlier work
# [5] = test system: murine colon cancer model CT-26; settings: i.p. and p.o. administration; cited from earlier work
# [6] = test system: SW480 (colon carcinoma) cells; settings: 2 h exposure; cited from earlier work
# [7] = type: in vitro ADME, human; settings: for proportion of platinum found in blood cells: after 2 h, ~10 μM in whole human blood, 37 °C
# Procedure, shortened: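 Fresh heparinised human whole blood was spiked from a 1 mM aqueous stock to a final ~10 μM and incubated at 37 °C for 0, 0.5, 1, 2 and 24 h. It was centrifuged for 10 min at 2000 rcf in a 4 °C rotor. Plasma and cell fractions were microwave-digested in 25% nitric acid at 200 °C, and Pt was measured by ICP-MS. Values were normalised to haematocrit (47%) and fraction density, and the rate constant came from an exponential fit.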
# [8] = kinetic model, exponential kinetics, whole human blood
compound,measurement,setting,value
CC(=O)[O][Pt]([NH2])([Cl])([Cl])([NH]C1CCCCC1)[O]C(C)=O [satraplatin],detection of parent compound in patient's plasma ultrafiltrate,[1],could not be detected any more
same,number of platinum-containing species in patient's plasma ultrafiltrate,[1],seven
same,half-life for the disappearance of the parent compound,[2],6.3 min
"CC(=O)[O][Pt]1([NH2])([NH2])([O]C(C)=O)[O]C(=O)C2(CCC2)C(=O)[O]1 [Complex 3, (OC-6-33)-diacetatodiammine(1,1-cyclobutanedicarboxylato)-platinum(IV)]",stability of parent compound in whole human blood,"[3]; 10 μM, RP-ICP-MS",remain stable over 24 hours
"O=C1[O][Pt]2([OH])([OH])([NH]C3CCCCC3[NH]2)[O]C1=O [Complex 1, (OC-6-33)-dihydroxido(1R,2R-diaminocyclohexane)oxalatoplatinum(IV)]",stability of parent compound in whole human blood,"[3]; 10 μM, RP-ICP-MS",remain stable over 24 hours
"(OC-6-33)-diacetato(1R,2R-diaminocyclohexane)oxalatoplatinum(IV) [Complex 2]",platinum(II) metabolites detected in whole human blood,"[3]; 10 μM, RP-ICP-MS",a significant amount of oxaliplatin could be detected
same,species observed in whole human blood,"[3]; over 6 hours incubation, 10 μM, RP-ICP-MS",only the intact complex was observed
"CC[NH][Pt]([Cl])([Cl])([NH]CC)([O]C(=O)CCC(=O)OCC)[O]C(=O)CCC(=O)OCC [Complex 4, (OC-6-33)-dichloridobis((4-ethoxy)-4-oxobutanoato)bis(ethylamine)platinum(IV)]",efficacy in L1210 model,[4],efficacy
same,anticancer activity in CT-26 model,[5],showed anticancer activity
same,platinum accumulation in SW480 cells,[6],high platinum accumulation
same,stability of parent compound in whole human blood,"[3]; 10 μM, RP-ICP-MS",could not be detected any more after 24 hours
same,platinum(II) metabolites detected in whole human blood,"[3]; 10 μM, RP-ICP-MS",no notable amounts of hydrophilic platinum(II)-metabolites were detected
same,half-life in blood,"[3]; first-order kinetic model, whole human blood",45.4 ± 3.3 min
same,proportion of platinum found in blood cells,[7],around 60%
same,proportion of platinum found in blood cells,[7]; listed as Compound 4,60%
same,drug-related platinum inside blood cells in equilibrium,[7]; [8],59.7 ± 0.9%
same,first-order rate constant of accumulation in blood cells,[7]; [8],1.2 ± 0.1 h⁻¹
same,proportion of platinum in red blood cells,"[7]; time point 0, ~10 μM in whole human blood",30%
